Source: ChEMBL document CHEMBL3352788, “Characterization of selective exosite-binding inhibitors of matrix metalloproteinase 13 that prevent articular cartilage degradation in vitro” (J Med Chem, 2014)
Each block holds one compound with its values, some of them ahead of it.

How the values were obtained:
Liver microsome = experiment: Half life in human liver microsomes by LC-MS/MS analysis; type: ADME
Outline: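 Compound at 1 μM with 1 mg/mL liver microsomes in 100 mM potassium phosphate pH 7.4 at 37 °C with shaking. Reaction started with 1 mM NADPH (final). Aliquots were taken at 0, 5, 10, 20, 40 and 60 min and quenched in acetonitrile. Parallel incubations without NADPH were run.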

[1] = biological target: Beta-secretase 1 (Homo sapiens) (UniProt P56817); experiment: Inhibition of recombinant human BACE1 using SEVNLDAEFRKKRR substrate at up to 5 uM after 3 hrs
Chain of Beta-secretase 1 (Homo sapiens) (P56817 whole entry): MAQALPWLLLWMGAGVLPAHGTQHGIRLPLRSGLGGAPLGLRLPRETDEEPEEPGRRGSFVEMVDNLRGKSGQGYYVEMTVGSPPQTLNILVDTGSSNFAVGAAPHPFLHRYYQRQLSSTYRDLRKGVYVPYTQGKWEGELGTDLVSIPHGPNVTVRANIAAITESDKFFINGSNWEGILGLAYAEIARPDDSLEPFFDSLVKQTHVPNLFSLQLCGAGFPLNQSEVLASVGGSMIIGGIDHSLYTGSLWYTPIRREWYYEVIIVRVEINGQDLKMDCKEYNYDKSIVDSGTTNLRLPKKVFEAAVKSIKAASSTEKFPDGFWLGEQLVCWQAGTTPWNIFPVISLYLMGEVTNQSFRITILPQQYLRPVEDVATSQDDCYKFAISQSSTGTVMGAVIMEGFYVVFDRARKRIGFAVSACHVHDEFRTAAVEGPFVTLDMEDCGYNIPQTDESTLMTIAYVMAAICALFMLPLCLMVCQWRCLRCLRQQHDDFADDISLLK
Outline: (§1)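 Outsourced microfluidic protease panel. Compound was preincubated with each protease for 30 min at 25 °C, then peptide substrate was added for 3 h at 25 °C and quenched with SDS/EDTA/iodoacetate. Substrate-to-product conversion was measured on LabChip. Compounds were tested singly in a 12-point 3-fold dilution series, top 20 μM (5 μM for two reference compounds).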

[2] = biological target: Cathepsin D (Homo sapiens) (UniProt P07339); experiment: Inhibition of recombinant human cathepsin D using EVNLDAEFRK substrate at up to 5 uM after 3 hrs; outline: as §1
Chain of Cathepsin D (Homo sapiens) (P07339 65-162 limits assumed): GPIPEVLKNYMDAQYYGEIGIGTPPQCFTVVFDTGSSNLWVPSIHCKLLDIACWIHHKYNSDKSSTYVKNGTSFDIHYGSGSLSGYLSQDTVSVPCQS
Chain of Cathepsin D (Homo sapiens) (P07339 169-412 limits assumed): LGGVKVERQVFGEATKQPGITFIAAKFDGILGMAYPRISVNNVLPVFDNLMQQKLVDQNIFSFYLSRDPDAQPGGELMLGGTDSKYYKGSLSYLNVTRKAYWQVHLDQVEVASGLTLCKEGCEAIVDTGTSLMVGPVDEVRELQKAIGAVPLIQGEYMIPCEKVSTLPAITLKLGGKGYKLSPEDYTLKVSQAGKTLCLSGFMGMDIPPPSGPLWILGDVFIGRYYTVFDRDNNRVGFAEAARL

Caspase-2 (Homo sapiens) = biological target: T1, Caspase-2 (Homo sapiens) (UniProt P42575); experiment: Inhibition of recombinant human caspase 2 using DEVDAA substrate at up to 5 uM after 3 hrs; outline: as §1
T1 sequence (whole entry): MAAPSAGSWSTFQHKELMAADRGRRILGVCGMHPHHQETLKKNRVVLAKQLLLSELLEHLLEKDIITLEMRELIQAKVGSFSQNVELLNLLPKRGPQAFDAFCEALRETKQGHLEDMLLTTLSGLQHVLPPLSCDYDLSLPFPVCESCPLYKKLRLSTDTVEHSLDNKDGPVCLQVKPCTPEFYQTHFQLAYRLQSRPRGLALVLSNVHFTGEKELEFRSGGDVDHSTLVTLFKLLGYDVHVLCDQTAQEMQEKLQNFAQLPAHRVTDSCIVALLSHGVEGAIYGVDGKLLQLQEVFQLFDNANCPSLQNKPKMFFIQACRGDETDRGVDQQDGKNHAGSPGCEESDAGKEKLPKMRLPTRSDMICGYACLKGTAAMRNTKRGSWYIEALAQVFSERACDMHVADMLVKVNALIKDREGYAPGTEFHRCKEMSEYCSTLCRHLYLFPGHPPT

Furin (Homo sapiens) = Furin (Homo sapiens) (UniProt P09958); experiment: Inhibition of recombinant human furin using RRVKRSLD substrate at up to 5 uM after 3 hrs
Chain of Furin (Homo sapiens) (P09958 whole entry): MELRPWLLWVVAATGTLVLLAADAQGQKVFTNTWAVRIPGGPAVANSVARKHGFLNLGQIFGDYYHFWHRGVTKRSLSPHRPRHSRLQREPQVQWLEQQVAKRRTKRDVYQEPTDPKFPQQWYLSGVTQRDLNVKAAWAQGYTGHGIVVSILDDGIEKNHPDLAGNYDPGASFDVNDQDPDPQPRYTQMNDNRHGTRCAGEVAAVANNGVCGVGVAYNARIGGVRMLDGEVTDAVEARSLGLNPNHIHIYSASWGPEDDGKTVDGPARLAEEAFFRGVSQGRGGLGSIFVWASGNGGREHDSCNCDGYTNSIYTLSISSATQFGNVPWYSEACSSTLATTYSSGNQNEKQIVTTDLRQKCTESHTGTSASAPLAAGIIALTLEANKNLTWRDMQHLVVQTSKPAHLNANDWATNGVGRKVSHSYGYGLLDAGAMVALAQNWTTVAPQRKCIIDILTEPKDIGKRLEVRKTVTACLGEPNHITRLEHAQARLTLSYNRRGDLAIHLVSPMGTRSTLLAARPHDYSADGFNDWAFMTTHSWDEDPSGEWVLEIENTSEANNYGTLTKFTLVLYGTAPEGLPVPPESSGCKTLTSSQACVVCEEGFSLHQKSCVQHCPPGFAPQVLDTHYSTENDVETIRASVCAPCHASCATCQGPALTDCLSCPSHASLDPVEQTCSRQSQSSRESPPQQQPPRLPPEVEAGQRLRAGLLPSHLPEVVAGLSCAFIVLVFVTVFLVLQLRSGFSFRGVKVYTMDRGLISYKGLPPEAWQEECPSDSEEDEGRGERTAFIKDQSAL
Outline: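 In this microfluidic protease panel, enzyme and compound were preincubated 30 min at 25 °C. The peptide substrate was added and the reaction was incubated 3 h at 25 °C, then quenched (SDS, EDTA, iodoacetate). Activity was read as % substrate converted to product. Dose–response was singlicate, 12-point 3-fold dilutions spanning 5 μM to 0.028 nM. IC50 was the concentration leaving 50% activity relative to no-compound control.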

CYP1A2 = CYP1A2 (Homo sapiens, UniProt P05177); experiment: Inhibition of CYP1A2 (unknown origin) using tacrin substrate at 2.5 uM; type: ADME; details: probe tacrin
Outline: (§2)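 Human liver microsomes with probe substrate and an NADPH-regenerating system in 0.1 M potassium phosphate pH 7.4 at 37 °C, run in duplicate. Inhibitor at 0–20 μM (0–2.5 μM for one compound), eight concentrations. Reactions were stopped with acetonitrile/formic acid containing isotope-labelled internal standard, and metabolite area ratios were compared with and without inhibitor. IC50 was taken by linear interpolation between bracketing concentrations.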

CYP2B6 [3] = biological target: T2, CYP2B6 (Homo sapiens, UniProt P20813); experiment: Inhibition of CYP2B6 (unknown origin) using bupropion substrate at 2.5 uM; type: ADME; details: probe bupropion; outline: as §2
T2 sequence (P20813 whole entry): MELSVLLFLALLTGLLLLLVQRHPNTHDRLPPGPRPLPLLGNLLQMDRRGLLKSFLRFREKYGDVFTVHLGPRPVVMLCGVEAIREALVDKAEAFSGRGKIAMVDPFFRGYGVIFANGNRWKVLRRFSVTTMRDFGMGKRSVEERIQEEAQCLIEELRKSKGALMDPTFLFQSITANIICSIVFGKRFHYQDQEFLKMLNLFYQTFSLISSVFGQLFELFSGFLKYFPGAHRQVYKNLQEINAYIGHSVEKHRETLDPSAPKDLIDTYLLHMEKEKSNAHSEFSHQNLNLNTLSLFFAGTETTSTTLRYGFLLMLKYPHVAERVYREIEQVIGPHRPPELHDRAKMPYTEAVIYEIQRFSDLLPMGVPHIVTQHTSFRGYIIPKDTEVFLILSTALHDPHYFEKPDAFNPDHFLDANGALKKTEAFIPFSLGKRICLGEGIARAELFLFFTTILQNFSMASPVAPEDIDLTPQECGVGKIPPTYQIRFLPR

CYP2C19 [4] = biological target: T3, CYP2C19 (Homo sapiens, UniProt P33261); experiment: Inhibition of CYP2C19 (unknown origin) using (S)-mephentoin substrate at 2.5 uM; type: ADME; details: probe (S)-mephentoin; outline: as §2
T3 sequence (P33261 whole entry): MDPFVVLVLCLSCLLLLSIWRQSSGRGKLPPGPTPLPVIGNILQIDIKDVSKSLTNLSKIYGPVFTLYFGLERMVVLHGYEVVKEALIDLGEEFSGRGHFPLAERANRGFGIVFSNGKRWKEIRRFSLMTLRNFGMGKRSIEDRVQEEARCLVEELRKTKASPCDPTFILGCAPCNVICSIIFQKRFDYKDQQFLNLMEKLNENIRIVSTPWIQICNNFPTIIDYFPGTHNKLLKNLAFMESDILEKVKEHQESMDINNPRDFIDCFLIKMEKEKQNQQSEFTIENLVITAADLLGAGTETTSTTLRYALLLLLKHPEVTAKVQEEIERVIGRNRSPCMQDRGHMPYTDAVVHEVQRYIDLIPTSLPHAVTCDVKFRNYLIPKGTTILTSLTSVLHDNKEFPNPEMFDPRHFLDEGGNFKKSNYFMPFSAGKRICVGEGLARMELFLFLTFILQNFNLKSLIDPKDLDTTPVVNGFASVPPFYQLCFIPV

CYP3A4 = CYP3A4 (Homo sapiens, UniProt P08684); experiment: Inhibition of CYP3A4 (unknown origin) using testosterone substrate at 2.5 uM; type: ADME; details: probe testosterone; outline: as §2
Chain of CYP3A4 (P08684 whole entry): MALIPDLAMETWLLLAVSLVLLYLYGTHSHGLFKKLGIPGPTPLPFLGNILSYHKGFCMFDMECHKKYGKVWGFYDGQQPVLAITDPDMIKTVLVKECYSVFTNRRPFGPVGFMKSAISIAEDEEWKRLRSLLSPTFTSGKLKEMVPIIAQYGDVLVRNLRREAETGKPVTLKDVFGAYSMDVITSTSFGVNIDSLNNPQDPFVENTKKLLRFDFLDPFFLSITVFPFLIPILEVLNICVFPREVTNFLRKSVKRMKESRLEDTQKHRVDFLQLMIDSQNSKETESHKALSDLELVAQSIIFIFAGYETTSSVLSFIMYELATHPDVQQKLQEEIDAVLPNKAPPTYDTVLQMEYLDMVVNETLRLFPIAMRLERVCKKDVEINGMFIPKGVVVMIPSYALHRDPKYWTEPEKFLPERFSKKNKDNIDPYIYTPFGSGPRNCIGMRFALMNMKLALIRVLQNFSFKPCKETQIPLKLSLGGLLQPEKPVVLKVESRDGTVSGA

Cytochrome P450 2C8 = biological target: T4, Cytochrome P450 2C8 (Homo sapiens, UniProt P10632); experiment: (§3) Inhibition of CYP2C8 (unknown origin) using amodiaquine substrate at 20 uM; type: ADME; details: 20 µM; outline: as §2
T4 sequence (P10632 whole entry): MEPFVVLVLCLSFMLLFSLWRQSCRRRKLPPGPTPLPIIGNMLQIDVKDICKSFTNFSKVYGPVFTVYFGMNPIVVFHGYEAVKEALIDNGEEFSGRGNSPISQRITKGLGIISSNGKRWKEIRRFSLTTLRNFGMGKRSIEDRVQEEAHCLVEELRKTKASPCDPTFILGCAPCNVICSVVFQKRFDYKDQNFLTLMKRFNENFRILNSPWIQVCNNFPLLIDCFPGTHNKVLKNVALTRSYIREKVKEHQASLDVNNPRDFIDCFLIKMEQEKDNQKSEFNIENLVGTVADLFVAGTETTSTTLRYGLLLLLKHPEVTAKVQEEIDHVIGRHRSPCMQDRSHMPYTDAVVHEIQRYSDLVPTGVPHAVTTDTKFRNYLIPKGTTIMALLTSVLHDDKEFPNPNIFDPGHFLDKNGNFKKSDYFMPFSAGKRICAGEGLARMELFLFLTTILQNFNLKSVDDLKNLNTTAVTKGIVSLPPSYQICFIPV

Cytochrome P450 2C9 = Cytochrome P450 2C9 (Homo sapiens, UniProt P11712); experiment: (§4) Inhibition of CYP2C9 (unknown origin) using diclofenac substrate at 20 uM; type: ADME; details: 20 µM; outline: as §2
Chain of Cytochrome P450 2C9 (P11712 whole entry): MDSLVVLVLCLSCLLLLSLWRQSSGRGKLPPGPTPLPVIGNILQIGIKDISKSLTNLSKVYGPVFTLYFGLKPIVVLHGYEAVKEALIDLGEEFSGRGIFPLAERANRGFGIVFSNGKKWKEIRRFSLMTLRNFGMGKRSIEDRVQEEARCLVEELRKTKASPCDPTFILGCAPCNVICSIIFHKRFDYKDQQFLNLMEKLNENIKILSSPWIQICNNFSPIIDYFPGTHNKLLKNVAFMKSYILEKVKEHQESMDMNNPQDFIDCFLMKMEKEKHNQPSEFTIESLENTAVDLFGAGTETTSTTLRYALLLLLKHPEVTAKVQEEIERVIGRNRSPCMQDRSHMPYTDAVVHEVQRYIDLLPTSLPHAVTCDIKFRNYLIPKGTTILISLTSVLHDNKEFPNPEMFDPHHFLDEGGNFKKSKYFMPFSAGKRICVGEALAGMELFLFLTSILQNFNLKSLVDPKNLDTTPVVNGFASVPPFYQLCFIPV

Cytochrome P450 2C19 = Cytochrome P450 2C19 (Homo sapiens, UniProt P33261); experiment: (§5) Inhibition of CYP2C19 (unknown origin) using (S)-mephentoin substrate at 20 uM; type: ADME; details: 20 µM; outline: as §2
Cytochrome P450 2D6 = Cytochrome P450 2D6 (Homo sapiens, UniProt P10635); experiment: (§6) Inhibition of CYP2D6 (unknown origin) using dextromethophan substrate at 20 uM; type: ADME; details: 20 µM; outline: as §2
Chain of Cytochrome P450 2D6 (P10635 whole entry): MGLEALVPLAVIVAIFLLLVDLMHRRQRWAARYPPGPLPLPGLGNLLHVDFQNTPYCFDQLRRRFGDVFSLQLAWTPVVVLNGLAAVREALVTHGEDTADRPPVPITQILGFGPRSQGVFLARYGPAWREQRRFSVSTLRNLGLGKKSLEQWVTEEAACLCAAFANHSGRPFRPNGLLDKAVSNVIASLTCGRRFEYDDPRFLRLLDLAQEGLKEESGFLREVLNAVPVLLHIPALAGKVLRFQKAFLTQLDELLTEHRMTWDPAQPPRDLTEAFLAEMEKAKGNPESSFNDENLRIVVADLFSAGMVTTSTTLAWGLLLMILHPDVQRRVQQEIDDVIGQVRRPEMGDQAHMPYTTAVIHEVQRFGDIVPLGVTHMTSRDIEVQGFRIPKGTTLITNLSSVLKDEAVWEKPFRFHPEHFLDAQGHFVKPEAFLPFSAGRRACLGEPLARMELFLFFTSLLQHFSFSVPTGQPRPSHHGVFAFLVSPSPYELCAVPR

CYP2B6 [5] = biological target: T2, CYP2B6; experiment: Inhibition of CYP2B6 (unknown origin) using bupropion substrate at 20 uM; type: ADME; details: probe bupropion; outline: as §2
CYP2C8 = CYP2C8 (Homo sapiens, UniProt P10632); experiment: as §3; type: ADME; details: probe amodiaquine; outline: as §2
CYP2C9 = CYP2C9 (Homo sapiens, UniProt P11712); experiment: as §4; type: ADME; details: probe diclofenac; outline: as §2
Chain of CYP2C9 (P11712 whole entry): as the sequence (P11712 whole entry) above

CYP2C19 [6] = biological target: T3, CYP2C19; experiment: as §5; type: ADME; details: probe (S)-mephentoin; outline: as §2
CYP2D6 = CYP2D6 (Homo sapiens, UniProt P10635); experiment: as §6; type: ADME; details: probe dextromethophan; outline: as §2
Chain of CYP2D6 (P10635 whole entry): as the sequence (P10635 whole entry) above

SMILES: Oc1nc(SCc2ccc(Cl)cc2)nc2c1CCC2
t1/2 (Liver microsome): 10.4 min

inhibition [1]: < 10%
inhibition [2]: < 10%
inhibition (Caspase-2 (Homo sapiens)): < 10%
inhibition (Furin (Homo sapiens)): < 10%
inhibition at 2.5 µM (CYP1A2): 17%
inhibition at 2.5 µM (CYP2B6 [3]): < 50%
inhibition at 2.5 µM (CYP2C19 [4]): < 50%
inhibition at 2.5 µM (CYP3A4): < 50%
SMILES: Cn1c(=O)n(Cc2ccc(C(=O)O)cc2)c(=O)c2cc(C#CCc3ccccc3)ccc21

inhibition [1]: < 10%
inhibition [2]: < 10%
inhibition (Caspase-2 (Homo sapiens)): < 10%
inhibition (Furin (Homo sapiens)): < 10%
inhibition (INH) (Cytochrome P450 2C8): > 10%
inhibition (INH) (Cytochrome P450 2C9): > 10%
inhibition (INH) (Cytochrome P450 2C19): > 10%
inhibition (INH) (Cytochrome P450 2D6): > 10%
SMILES: Cc1cc(CNC(=O)c2cc(C(=O)NCc3ccc(F)c(C)c3)ncn2)ccc1F

SMILES: COC(=O)c1ccc(CSc2nc3c(c(=O)[nH]2)CCC3)cc1
inhibition at 20 µM (CYP2B6 [5]): < 50%
inhibition at 20 µM (CYP2C8): < 50%
inhibition at 20 µM (CYP2C9): 17%
inhibition at 20 µM (CYP2C19 [6]): < 50%
inhibition at 20 µM (CYP2D6): < 50%
